# From ChEMBL document CHEMBL4393719, “Tetrahydro-3-benzazepines with fluorinated side chains as NMDA and σ1 receptor antagonists: Synthesis, receptor affinity, selectivity and antiallodynic activity” (Eur J Med Chem, 2019)
# Biological target: 5-hydroxytryptamine receptor 1A (Homo sapiens) (UniProt P08908)
# Assay: Displacement of [3H]8-OH-DPAT from human 5HT1A receptor at 1 uM incubated for 2 hrs scintillation counting method relative to control
# Details: not given
# Procedure, shortened: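 Human 5-HT1A-enriched membranes (10 μg), 2 nM [3H]-8-OH-DPAT, 50 mM Tris-HCl/5 mM MgCl2 pH 7.4, 0.1% DMSO final, 2 h at 37 °C; 10 μM 5-HT for nonspecific binding. Compound at 1 μM; radioligand displacement read after GF/C filtration.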
# Chain of 5-hydroxytryptamine receptor 1A (Homo sapiens) (P08908 whole entry): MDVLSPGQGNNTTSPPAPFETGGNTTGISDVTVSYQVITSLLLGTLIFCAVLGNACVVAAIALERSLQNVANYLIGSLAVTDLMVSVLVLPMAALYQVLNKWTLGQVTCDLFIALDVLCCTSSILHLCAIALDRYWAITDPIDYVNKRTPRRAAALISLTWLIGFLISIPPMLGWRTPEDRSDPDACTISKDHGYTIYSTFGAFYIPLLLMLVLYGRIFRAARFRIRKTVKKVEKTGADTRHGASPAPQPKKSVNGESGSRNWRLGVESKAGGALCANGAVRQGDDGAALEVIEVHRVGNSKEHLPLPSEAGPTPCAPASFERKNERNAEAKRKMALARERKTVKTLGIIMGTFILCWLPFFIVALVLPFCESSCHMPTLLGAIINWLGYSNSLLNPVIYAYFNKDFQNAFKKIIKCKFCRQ
row,Compound,inhibition [%]
1,FC(CCN1CCc2ccccc2CC1)Cc1ccccc1 (configuration not stated),72

# Biological target: T1, Mu-type opioid receptor (Homo sapiens, UniProt P35372)
# T1 sequence (P35372 whole entry): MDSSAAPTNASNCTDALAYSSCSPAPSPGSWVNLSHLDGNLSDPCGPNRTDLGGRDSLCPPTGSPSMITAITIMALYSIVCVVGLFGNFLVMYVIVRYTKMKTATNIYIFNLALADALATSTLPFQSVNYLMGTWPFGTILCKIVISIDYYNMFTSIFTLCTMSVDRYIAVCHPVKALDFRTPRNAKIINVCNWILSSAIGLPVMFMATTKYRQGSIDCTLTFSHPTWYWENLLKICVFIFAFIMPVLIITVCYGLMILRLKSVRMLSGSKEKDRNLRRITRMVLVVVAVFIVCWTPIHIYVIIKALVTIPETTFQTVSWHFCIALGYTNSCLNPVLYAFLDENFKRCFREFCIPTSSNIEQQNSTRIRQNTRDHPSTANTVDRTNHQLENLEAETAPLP
# Assay: Displacement of [3H]DAMGO from human MOR expressed in CHO-K1 cells membranes after 60 mins by micro beta scintillation counting method
# Type: cell membranes
# Details: not given
# Procedure, shortened: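 Human MOR in CHO-K1 membranes (20 µg) with 1 nM [3H]DAMGO in 50 mM Tris-HCl, 5 mM MgCl2, pH 7.4, 27 °C for 60 min. Test compound at five concentrations; 10 µM naloxone defines nonspecific binding. Filtered, washed thrice with ice-cold 10 mM Tris-HCl, counted by liquid scintillation.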
row,Compound,Ki [nM]
1,FC(CCN1CCc2ccccc2CC1)Cc1ccccc1 (configuration not stated),406

# Biological target: Histamine H1 receptor (Homo sapiens) (UniProt P35367)
# Sequence (P35367 whole entry): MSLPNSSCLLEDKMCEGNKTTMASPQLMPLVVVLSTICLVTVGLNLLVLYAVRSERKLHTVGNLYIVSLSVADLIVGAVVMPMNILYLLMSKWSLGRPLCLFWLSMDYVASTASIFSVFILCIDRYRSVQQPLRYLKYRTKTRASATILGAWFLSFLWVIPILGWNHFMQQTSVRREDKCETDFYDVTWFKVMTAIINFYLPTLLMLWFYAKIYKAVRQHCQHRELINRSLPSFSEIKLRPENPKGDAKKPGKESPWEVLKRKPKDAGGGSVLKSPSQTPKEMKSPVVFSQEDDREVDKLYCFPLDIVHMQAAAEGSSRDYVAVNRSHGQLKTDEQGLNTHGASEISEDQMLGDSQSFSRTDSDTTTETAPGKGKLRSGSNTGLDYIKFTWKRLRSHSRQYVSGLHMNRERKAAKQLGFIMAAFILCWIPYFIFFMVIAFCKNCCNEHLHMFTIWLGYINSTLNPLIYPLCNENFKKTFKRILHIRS
# Assay: Displacement of [3H]pyrilamine from human recombinant histamine H1 receptor at 1 uM after 90 mins by scintillation counting method relative to control
# Details: not given
# Procedure, shortened: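 Human H1 receptor-enriched membranes (25 μg) with 2.4 nM [3H]pyrilamine in Na+/K+ phosphate buffer pH 7.4, 0.1% DMSO, 90 min, 25 °C; 10 μM triprolidine for nonspecific binding. Single 1 μM test concentration; filtration-based readout of displacement.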
row,Compound,inhibition [%]
1,FC(CCN1CCc2ccccc2CC1)Cc1ccccc1 (configuration not stated),< 50

# Tested on: not listed separately
# Assay: Stability of compound in aqueous HCl solution at pH 2 after 24 hrs by HPLC analysis
# Type: physicochemical
# Details: buffer, pH 2, 24 h
# Procedure, shortened: (§1)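 Compound (25 μL of 10 mM DMSO stock) added to 1 mL aqueous buffered solution, pH 2 or pH 7.4, stirred 24 h at room temperature, analyzed by HPLC-MS; deemed stable if peak area remained 95–105%.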
row,Compound,Stability
1,FC(CCN1CCc2ccccc2CC1)Cc1ccccc1 (configuration not stated),Stable

# Species on record: Sus scrofa
# Details: at 1 µM
row,Compound,inhibition [%]
1,COc1ccc2c(c1)CCN(CCCCc1ccccc1)CC2,0
2,COc1ccc2c(c1)CCN(CC(F)CCc1ccccc1)CC2O (configuration not stated),0
3,FC(CCN1CCc2ccccc2CC1)Cc1ccccc1 (configuration not stated),0
4,FC(CCc1ccccc1)CN1CCc2ccccc2CC1 (configuration not stated),0
5,COc1ccc2c(c1)CCN(CCC(F)Cc1ccccc1)CC2O (configuration not stated),0

# Tested on: not listed separately
# Assay: Displacement of [3H] ifenprodil from GluN2B/GluN1a (unknown origin) expressed in mouse L(tk-) cell membranes incubated for 120 mins by scintillation counting method
# Parameters: species or system Homo sapiens
# Details: not given
# Procedure, shortened: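 Membranes from mouse L(tk-) cells co-transfected with dexamethasone-inducible GluN1a/GluN2B (1:5), induced 24 h with 4 μM dexamethasone plus 4 μM ketamine.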
row,Compound,Ki [nM]
1,COc1ccc2c(c1)CCN(CCCCc1ccccc1)CC2,55
2,COc1ccc2c(c1)CCN(CC(F)CCc1ccccc1)CC2O (configuration not stated),506
3,FC(CCN1CCc2ccccc2CC1)Cc1ccccc1 (configuration not stated),30
4,FC(CCc1ccccc1)CN1CCc2ccccc2CC1 (configuration not stated),239
5,COc1ccc2c(c1)CCN(CCC(F)Cc1ccccc1)CC2O (configuration not stated),630

# Biological target: Sodium-dependent dopamine transporter (Homo sapiens) (UniProt Q01959)
# Sequence (Q01959 whole entry): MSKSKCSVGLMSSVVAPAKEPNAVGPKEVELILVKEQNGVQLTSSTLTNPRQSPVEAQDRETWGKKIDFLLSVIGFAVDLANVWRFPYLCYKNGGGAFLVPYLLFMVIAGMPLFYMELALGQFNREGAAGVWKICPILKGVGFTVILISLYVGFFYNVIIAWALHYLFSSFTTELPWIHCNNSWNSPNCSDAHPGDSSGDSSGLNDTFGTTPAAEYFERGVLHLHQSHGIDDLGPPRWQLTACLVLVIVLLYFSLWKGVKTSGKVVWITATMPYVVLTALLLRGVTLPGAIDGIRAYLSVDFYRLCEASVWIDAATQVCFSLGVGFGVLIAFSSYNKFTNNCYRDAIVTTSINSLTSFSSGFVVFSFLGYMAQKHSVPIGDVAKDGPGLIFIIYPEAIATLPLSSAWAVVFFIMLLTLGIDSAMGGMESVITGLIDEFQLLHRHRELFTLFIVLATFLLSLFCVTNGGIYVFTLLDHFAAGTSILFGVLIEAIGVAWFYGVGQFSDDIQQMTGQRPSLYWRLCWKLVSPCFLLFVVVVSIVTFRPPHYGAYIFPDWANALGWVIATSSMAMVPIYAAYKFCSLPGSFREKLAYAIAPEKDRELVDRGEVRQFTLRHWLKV
# Assay: Displacement of [3H]GBR12935 from human DAT at 1 uM after 120 mins by scintillation counting method relative to control
# Details: not given
# Procedure, shortened: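 DAT-enriched human membranes (5 µg), 2 nM [3H]GBR12935 in 50 mM Tris-HCl/100 mM NaCl pH 7.4, 0.1% DMSO, 120 min at 4 °C; 10 µM GBR12909 for nonspecific binding. Compound at 1 µM; displacement measured after filtration.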
row,Compound,inhibition [%]
1,FC(CCN1CCc2ccccc2CC1)Cc1ccccc1 (configuration not stated),< 50

# Biological target: Voltage-gated inwardly rectifying potassium channel KCNH2 (Homo sapiens, UniProt Q12809)
# Sequence (Q12809 whole entry): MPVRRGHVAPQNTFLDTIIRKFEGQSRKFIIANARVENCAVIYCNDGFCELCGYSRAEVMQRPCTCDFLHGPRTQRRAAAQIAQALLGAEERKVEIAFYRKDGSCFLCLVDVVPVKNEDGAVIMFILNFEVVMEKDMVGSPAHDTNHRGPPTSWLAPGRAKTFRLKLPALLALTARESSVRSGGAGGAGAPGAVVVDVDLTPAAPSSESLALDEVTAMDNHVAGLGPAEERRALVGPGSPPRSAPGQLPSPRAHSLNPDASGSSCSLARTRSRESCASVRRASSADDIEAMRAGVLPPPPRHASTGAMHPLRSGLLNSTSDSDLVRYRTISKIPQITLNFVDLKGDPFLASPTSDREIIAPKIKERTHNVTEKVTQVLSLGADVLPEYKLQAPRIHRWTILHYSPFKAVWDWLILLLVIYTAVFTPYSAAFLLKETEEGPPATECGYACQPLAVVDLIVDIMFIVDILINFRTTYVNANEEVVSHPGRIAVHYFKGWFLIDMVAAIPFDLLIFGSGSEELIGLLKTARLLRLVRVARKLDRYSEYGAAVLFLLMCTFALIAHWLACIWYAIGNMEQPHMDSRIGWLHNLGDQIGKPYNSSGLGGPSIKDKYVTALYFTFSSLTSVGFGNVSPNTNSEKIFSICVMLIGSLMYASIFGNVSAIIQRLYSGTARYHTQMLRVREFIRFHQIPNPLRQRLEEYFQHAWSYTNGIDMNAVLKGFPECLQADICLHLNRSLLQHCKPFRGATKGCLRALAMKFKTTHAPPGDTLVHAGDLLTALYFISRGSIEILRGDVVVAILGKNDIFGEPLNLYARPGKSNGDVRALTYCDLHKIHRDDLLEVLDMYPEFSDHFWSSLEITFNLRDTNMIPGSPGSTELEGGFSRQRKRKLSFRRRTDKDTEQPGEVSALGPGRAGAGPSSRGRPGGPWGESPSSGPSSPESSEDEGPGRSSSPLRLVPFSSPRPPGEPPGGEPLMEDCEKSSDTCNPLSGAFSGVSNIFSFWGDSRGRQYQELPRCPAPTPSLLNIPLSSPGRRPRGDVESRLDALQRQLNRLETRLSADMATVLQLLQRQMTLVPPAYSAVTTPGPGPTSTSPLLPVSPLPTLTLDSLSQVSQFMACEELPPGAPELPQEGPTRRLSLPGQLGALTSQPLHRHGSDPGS
# Assay: Inhibition of human ERG expressed in CHO cells at -80 mV holding potential by automated patch clamp electrophysiology assay
# Type: cell-based
# Details: not given
row,Compound,IC50 [nM]
1,FC(CCN1CCc2ccccc2CC1)Cc1ccccc1 (configuration not stated),1180

# Tested on: HepG2
# Assay: Cytotoxicity against human HepG2 assessed as reduction in cell viability at 1 to 100 uM after 20 hrs by MTT assay
# Type: cell-based
# Details: hepg2, 20 h
# Procedure, shortened: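 HepG2 cells, 3 x 10^4/well, grown 24 h in MEM/10% FBS, then exposed 20 h in serum-free medium to compound at 1, 10, 100 µM (from DMSO solutions). MTT 0.5 mg/mL for 4 h, formazan dissolved in DMSO, OD 550 nm. IC50 taken as lowest concentration giving ≥50% cytotoxicity versus untreated cells; duplicates in two assays (n = 4).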
row,Compound,Activity
1,FC(CCN1CCc2ccccc2CC1)Cc1ccccc1 (configuration not stated),Toxic

# Biological target: T1, Mu-type opioid receptor
# Assay: Agonist activity at MOR (unknown origin) by cAMP assay
# Type: functional
# Details: not given
row,Compound,EC50 [nM]
1,FC(CCN1CCc2ccccc2CC1)Cc1ccccc1 (configuration not stated),> 10000

# Biological target: Kappa-type opioid receptor (Homo sapiens, UniProt P41145)
# Assay: Inhibition of KOR (unknown origin)
# Details: not given
row,Compound,Ki [nM]
1,FC(CCN1CCc2ccccc2CC1)Cc1ccccc1 (configuration not stated),> 1000

# Tested on: not listed separately
# Assay: Drug metabolism in rat liver microsomes at 1 uM incubated for 1 hr in presence of NADPH by UPLC-MS analysis
# Type: ADME, Microsome
# Details: read-out: Drug metabolism
# Procedure, shortened: (§2)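 Liver microsomes, compound 1 µM, 37 °C for 1 h in 50 mM Na/K phosphate pH 7.4, 3 mM MgCl2, NADPH-regenerating system, CYP 0.3 nmol/mL. Aliquots at 0, 10, 20, 40, 60 min quenched with cold acetonitrile, supernatants by UPLC-MS/MS; % parent remaining at end reported. Terfenadine as positive control.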
row,Compound,"metabolised at 1 h, 1 µM [%]"
1,FC(CCN1CCc2ccccc2CC1)Cc1ccccc1 (configuration not stated),100

# Biological target: T2, Sigma intracellular receptor 2 (Rattus norvegicus, UniProt Q5U3Y7)
# T2 sequence (Q5U3Y7 whole entry): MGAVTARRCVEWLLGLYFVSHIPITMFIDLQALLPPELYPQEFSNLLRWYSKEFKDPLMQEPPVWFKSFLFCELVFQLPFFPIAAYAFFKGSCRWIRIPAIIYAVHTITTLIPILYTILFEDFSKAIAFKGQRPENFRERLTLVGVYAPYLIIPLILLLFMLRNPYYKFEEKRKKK
# Assay: Displacement of [3H]-di-o-tolylguanidine from sigma2 receptor in rat liver membranes incubated for 120 mins by scintillation counting method
# Type: cell membranes
# Details: not given
row,Compound,Ki [nM]
1,COc1ccc2c(c1)CCN(CCCCc1ccccc1)CC2,56
2,COc1ccc2c(c1)CCN(CC(F)CCc1ccccc1)CC2O (configuration not stated),7900
3,FC(CCN1CCc2ccccc2CC1)Cc1ccccc1 (configuration not stated),48
4,FC(CCc1ccccc1)CN1CCc2ccccc2CC1 (configuration not stated),333
5,COc1ccc2c(c1)CCN(CCC(F)Cc1ccccc1)CC2O (configuration not stated),4500

# Biological target: 5-hydroxytryptamine receptor 2B (Homo sapiens) (UniProt P41595)
# Sequence (P41595 whole entry): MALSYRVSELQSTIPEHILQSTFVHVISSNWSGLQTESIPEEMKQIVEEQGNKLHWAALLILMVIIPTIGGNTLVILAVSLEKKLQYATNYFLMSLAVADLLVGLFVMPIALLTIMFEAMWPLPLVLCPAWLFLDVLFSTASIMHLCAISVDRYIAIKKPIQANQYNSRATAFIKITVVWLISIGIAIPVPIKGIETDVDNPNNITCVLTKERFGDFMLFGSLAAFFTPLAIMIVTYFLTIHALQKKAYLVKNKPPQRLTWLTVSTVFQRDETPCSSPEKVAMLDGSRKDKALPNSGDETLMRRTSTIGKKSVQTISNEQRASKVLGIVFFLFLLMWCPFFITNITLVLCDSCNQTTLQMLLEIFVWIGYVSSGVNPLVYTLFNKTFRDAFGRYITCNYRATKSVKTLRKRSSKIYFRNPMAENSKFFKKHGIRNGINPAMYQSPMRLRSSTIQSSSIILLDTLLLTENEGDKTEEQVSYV
# Assay: Displacement of [3H]-LSD from recombinant human 5HT2B receptor at 1 uM after 30 mins by scintillation counting method relative to control
# Details: not given
# Procedure, shortened: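 Human 5-HT2B-enriched membranes (5 µg), 1 nM [3H]LSD in 50 mM Tris-HCl, 4 mM CaCl2, 1% ascorbic acid, pH 7.4, 0.1% DMSO; 30 min, 37 °C; 50 µM 5-HT for nonspecific binding. Single 1 µM compound concentration; displacement after filtration.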
row,Compound,inhibition [%]
1,FC(CCN1CCc2ccccc2CC1)Cc1ccccc1 (configuration not stated),< 50

# Tested on: not listed separately
# Assay: Drug metabolism in human liver microsomes at 1 uM incubated for 1 hr in presence of NADPH by UPLC-MS analysis
# Type: ADME, Microsome
# Details: read-out: Drug metabolism
# Procedure, shortened: as §2
row,Compound,"metabolised at 1 h, 1 µM [%]"
1,FC(CCN1CCc2ccccc2CC1)Cc1ccccc1 (configuration not stated),100

# Biological target: Sodium-dependent noradrenaline transporter (Homo sapiens) (UniProt P23975)
# Sequence (P23975 whole entry): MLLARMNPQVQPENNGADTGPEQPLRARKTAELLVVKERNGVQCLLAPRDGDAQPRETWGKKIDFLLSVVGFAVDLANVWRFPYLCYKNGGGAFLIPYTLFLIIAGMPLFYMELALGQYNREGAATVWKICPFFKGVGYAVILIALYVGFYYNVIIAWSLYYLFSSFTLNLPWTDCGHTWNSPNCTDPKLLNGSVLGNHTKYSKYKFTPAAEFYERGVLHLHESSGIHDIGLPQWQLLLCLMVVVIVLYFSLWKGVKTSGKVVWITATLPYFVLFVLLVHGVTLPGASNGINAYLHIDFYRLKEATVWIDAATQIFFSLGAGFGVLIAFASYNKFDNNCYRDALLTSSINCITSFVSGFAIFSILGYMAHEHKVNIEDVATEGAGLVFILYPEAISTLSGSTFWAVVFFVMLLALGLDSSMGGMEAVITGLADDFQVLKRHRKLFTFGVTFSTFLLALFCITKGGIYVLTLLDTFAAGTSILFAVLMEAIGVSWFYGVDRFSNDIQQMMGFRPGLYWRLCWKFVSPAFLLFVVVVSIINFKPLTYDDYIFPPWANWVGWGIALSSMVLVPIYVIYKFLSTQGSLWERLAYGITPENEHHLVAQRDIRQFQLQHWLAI
# Assay: Displacement of [3H]nisoxetine from recombinant human norepinephrine transporter at 1 uM after 60 mins by scintillation counting method relative to control
# Details: not given
# Procedure, shortened: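 Human NET-enriched membranes (1 μg), 5 nM [3H]nisoxetine in 50 mM Tris-HCl, 120 mM NaCl, 5 mM KCl, pH 7.4, 1% DMSO final; 60 min at 4 °C; 10 μM desipramine for nonspecific binding. Single 1 μM compound; filtration, displacement of radioligand.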
row,Compound,inhibition [%]
1,FC(CCN1CCc2ccccc2CC1)Cc1ccccc1 (configuration not stated),< 50

# Tested on: not listed separately
# Assay: Stability of compound in phosphate buffer at pH 7.4 after 24 hrs by HPLC analysis
# Type: physicochemical
# Details: pH 7.4, 24 h
# Procedure, shortened: as §1
row,Compound,Stability
1,FC(CCN1CCc2ccccc2CC1)Cc1ccccc1 (configuration not stated),Stable

# Biological target: Sigma non-opioid intracellular receptor 1 (Cavia porcellus, UniProt Q60492);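 further: radioligand displacement of [3H]-(+)-pentazocine from guinea pig brain cortex membranes, 120 min incubation, bound radioactivity read by scintillation counting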
# Sequence (Q60492 whole entry): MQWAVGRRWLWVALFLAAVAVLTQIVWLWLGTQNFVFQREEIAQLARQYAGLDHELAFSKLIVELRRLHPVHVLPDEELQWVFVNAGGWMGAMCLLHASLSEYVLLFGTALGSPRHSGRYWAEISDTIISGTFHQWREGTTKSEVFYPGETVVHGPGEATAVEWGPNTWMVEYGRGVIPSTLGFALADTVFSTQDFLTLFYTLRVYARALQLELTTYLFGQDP
# Type: cell membranes
# Details: not given
row,Compound,Ki [nM]
1,COc1ccc2c(c1)CCN(CCCCc1ccccc1)CC2,11
2,COc1ccc2c(c1)CCN(CC(F)CCc1ccccc1)CC2O (configuration not stated),585
3,FC(CCN1CCc2ccccc2CC1)Cc1ccccc1 (configuration not stated),8
4,FC(CCc1ccccc1)CN1CCc2ccccc2CC1 (configuration not stated),108
5,COc1ccc2c(c1)CCN(CCC(F)Cc1ccccc1)CC2O (configuration not stated),210

# Biological target: Sodium-dependent serotonin transporter (Homo sapiens) (UniProt P31645)
# Assay: Displacement of [3H]imipramine from human serotonin transporter at 1 uM after 30 mins by scintillation counting method relative to control
# Details: not given
# Procedure, shortened: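 Human SERT-enriched membranes (3.5 μg) incubated 30 min at 27 °C with 3 nM [3H]imipramine in Tris-HCl/120 mM NaCl/5 mM KCl pH 7.4, 0.1% DMSO; 200 μM imipramine for nonspecific binding. Compound at 1 μM; displacement after filtration.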
row,Compound,inhibition [%]
1,FC(CCN1CCc2ccccc2CC1)Cc1ccccc1 (configuration not stated),< 50

# Tested on: not listed separately
# Assay: Drug metabolism in mouse liver microsomes at 1 uM incubated for 1 hr in presence of NADPH by UPLC-MS analysis
# Type: ADME, Microsome
# Details: read-out: Drug metabolism
# Procedure, shortened: as §2
row,Compound,"metabolised at 1 h, 1 µM [%]"
1,FC(CCN1CCc2ccccc2CC1)Cc1ccccc1 (configuration not stated),100

# Biological target: Alpha-1A adrenergic receptor (Homo sapiens) (UniProt P35348)
# Sequence (P35348 whole entry): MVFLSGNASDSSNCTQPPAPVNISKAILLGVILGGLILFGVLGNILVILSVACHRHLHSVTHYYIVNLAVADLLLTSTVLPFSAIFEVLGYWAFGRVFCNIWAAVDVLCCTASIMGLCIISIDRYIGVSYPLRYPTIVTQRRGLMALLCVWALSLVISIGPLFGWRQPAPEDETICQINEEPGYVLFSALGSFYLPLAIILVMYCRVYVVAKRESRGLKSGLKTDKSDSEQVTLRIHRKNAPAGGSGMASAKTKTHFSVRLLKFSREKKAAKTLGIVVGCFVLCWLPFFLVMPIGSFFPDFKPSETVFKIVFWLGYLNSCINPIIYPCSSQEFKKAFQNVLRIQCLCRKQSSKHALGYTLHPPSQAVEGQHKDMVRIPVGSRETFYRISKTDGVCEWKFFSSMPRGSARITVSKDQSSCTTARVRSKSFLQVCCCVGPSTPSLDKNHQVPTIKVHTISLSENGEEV
# Assay: Displacement of [3H]prazosin from human adrenergic alpha1A receptor at 1 uM after 90 mins by scintillation counting method relative to control
# Details: not given
# Procedure, shortened: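 α1A adrenoceptor-enriched human membranes (10 µg), 0.2 nM [3H]prazosin in 50 mM HEPES, 5 mM MgCl2, 1 mM CaCl2, 0.2% BSA, pH 7.4; 90 min at 25 °C; 1 µM prazosin for nonspecific binding. Compound tested at 1 µM; bound ligand collected by filtration.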
row,Compound,inhibition [%]
1,FC(CCN1CCc2ccccc2CC1)Cc1ccccc1 (configuration not stated),< 50

# Biological target: CYP2D6 (Homo sapiens, UniProt P10635)
# Assay: Inhibition of recombinant human CYP2D6 at 1 uM by fluorescence probe substrate-based flurometric analysis
# Type: ADME
# Details: not given
row,Compound,inhibition at 1 µM [%]
1,FC(CCN1CCc2ccccc2CC1)Cc1ccccc1 (configuration not stated),85

# Tested on: HepG2
# Assay: Cytotoxicity against human HepG2 assessed as reduction in cell viability at 1 to 100 uM after 20 hrs by neutral red uptake assay
# Type: cell-based
# Details: hepg2, 20 h
# Procedure, shortened: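 HepG2 seeded 3 x 10^4/well, 24 h, then 20 h serum-free exposure at 1, 10 or 100 µM. Neutral red 50 µg/mL for 3 h, washed, dye extracted with 50% ethanol/1% acetic acid, OD 550 nm. IC50 assigned as lowest concentration reaching ≥50% cytotoxicity against untreated cells; n = 4 (duplicate, two assays).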
row,Compound,Activity
1,FC(CCN1CCc2ccccc2CC1)Cc1ccccc1 (configuration not stated),Toxic

# Tested on: not listed separately
# Assay: Selectivity ratio of Ki for sigma2 receptor in rat liver membranes to ratio of Ki for GluN2B/GluN1a (unknown origin) expressed in mouse L(tk-) cell membranes
# Type: cell-based
# Details: not given
row,Compound,Ratio Ki
1,COc1ccc2c(c1)CCN(CC(F)CCc1ccccc1)CC2O (configuration not stated),15
2,COc1ccc2c(c1)CCN(CCC(F)Cc1ccccc1)CC2O (configuration not stated),7

# Biological target: Delta-type opioid receptor (Homo sapiens, UniProt P41143)
# Assay: Inhibition of DOR (unknown origin)
# Details: not given
row,Compound,Ki [nM]
1,FC(CCN1CCc2ccccc2CC1)Cc1ccccc1 (configuration not stated),> 1000
